Reference: ChEMBL document CHEMBL3271979, “Inhibition of solid tumors by nitrosoureas. 1. Lewis lung carcinoma” (1977)
Calls of active or inactive are those of the source. The rule behind the calls is not given here.

Tests used:
[1] = Antitumor activity against mouse early Lewis lung carcinoma allografted in BDF1 mouse assessed as increase in host life span at 30 mg/kg, ip administered as single dose on 1 or 2 days post-tumor implantation; assay type: functional; conditions: route intraperitoneal
How it was run: (§1)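 BDF1 mice (C57Blk/6 × DBA/2) implanted sc by trocar with ~40 mg Lewis lung tumor fragments from bacteriologically sterile donor tumors. Single ip dose on day 1 or 2, as a solution or suspension in water (CMC or gum acacia) or saline (HPC or Tween 80). Read-out is […]. Same-dose toxicity controls were run in nontumor-bearing mice.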

[2] = Antitumor activity against mouse early Lewis lung carcinoma allografted in BDF1 mouse assessed as increase in host life span at 45 mg/kg, ip administered as single dose on 1 or 2 days post-tumor implantation; assay type: functional; conditions: route intraperitoneal; how it was run: as §1
[3] = Antitumor activity against mouse early Lewis lung carcinoma allografted in BDF1 mouse assessed as time delay in tumor growth at 30 mg/kg, ip administered as single dose on 1 or 2 days post-tumor implantation; assay type: functional; conditions: route intraperitoneal
How it was run: (§2)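 BDF1 mice (C57Blk/6 × DBA/2) implanted sc by trocar with ~40 mg Lewis lung tumor fragments from bacteriologically sterile donors. A single ip dose was given on day 1 or 2, as a solution or suspension in water or saline with suspending agent, at ≤0.5 ml. Tumors were measured by caliper at least twice weekly, with weight = ab²/2. Delay was taken as the days for the tumor to reach 1 g.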

[4] = Antitumor activity against mouse early Lewis lung carcinoma allografted in BDF1 mouse assessed as time delay in tumor growth at 45 mg/kg, ip administered as single dose on 1 or 2 days post-tumor implantation; assay type: functional; conditions: route intraperitoneal; how it was run: as §2
[5] = Antitumor activity against mouse early Lewis lung carcinoma allografted in ip dosed BDF1 mouse assessed as disease cure administered as single dose on 1 or 2 days post-tumor implantation measured for 80 days post-drug treatment; assay type: functional
How it was run: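 BDF1 mice implanted sc by trocar with ~40 mg Lewis lung fragments from sterile donor tumors. A single ip dose was given on day 1 or 2 after implant, in water or saline vehicle. Cures were scored in animals observed for at least 80 days after treatment. Drug-toxicity controls were matched non-tumor-bearing mice monitored for body weight and deaths.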

L1210 = experiment: Antitumor activity against mouse L1210 cells allografted in ip dosed mouse assessed as disease cure administered as single dose; assay type: functional, organism-based
Mus musculus [6] = experiment: Antitumor activity against mouse advanced Lewis lung carcinoma allografted in ip dosed BDF1 mouse assessed as complete regression of established tumor administered as single dose on day 6 or 7 post-tumor implantation; assay type: functional, organism-based
How it was run: (§3)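 BDF1 mice (C57Blk/6 × DBA/2) implanted sc by trocar with Lewis lung tumor fragments of about 40 mg, taken only from bacteriologically sterile donor tumors. Mice bearing tumors of about 400 mg (day 6-7) were selected. Each received a single ip dose on day 7, at or below the LD10 in normal mice. Groups were of 10 mice. Tumor weight was taken from calipers as w = ab²/2, measured at least twice weekly. Matched non-tumor mice served as toxicity controls.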

[7] = Antitumor activity against mouse advanced Lewis lung carcinoma allografted in ip dosed BDF1 mouse assessed as increase in host lifespan administered as single dose on day 6 or 7 post-tumor implantation; assay type: functional
How it was run: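 Advanced Lewis lung model: about 40 mg fragments implanted sc by trocar into BDF1 mice, and mice with tumors of about 400 mg (day 6-7) selected. Tumor weight from calipers, w = ab²/2. Agent given as one ip dose in distilled water or physiological saline. Nontumor-bearing mice received matching doses as toxicity controls.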

[8] = Antitumor activity against mouse early Lewis lung carcinoma allografted in BDF1 mouse assessed as increase in host life span at 20 mg/kg, ip administered as single dose on 1 or 2 days post-tumor implantation; assay type: functional; conditions: route intraperitoneal; how it was run: as §1
[9] = Antitumor activity against mouse early Lewis lung carcinoma allografted in BDF1 mouse assessed as time delay in tumor growth at 20 mg/kg, ip administered as single dose on 1 or 2 days post-tumor implantation; assay type: functional; conditions: route intraperitoneal; how it was run: as §2
[10] = Ratio of ED50 for antitumor activity against mouse L1210 cells allografted in ip dosed mouse to LD10 for mouse
[11] = Antitumor activity against mouse early Lewis lung carcinoma allografted in BDF1 mouse assessed as increase in host life span at 26 mg/kg, ip administered as single dose on 1 or 2 days post-tumor implantation; assay type: functional; conditions: route intraperitoneal; how it was run: as §1
[12] = Antitumor activity against mouse early Lewis lung carcinoma allografted in BDF1 mouse assessed as increase in host life span at 34 mg/kg, ip administered as single dose on 1 or 2 days post-tumor implantation; assay type: functional; conditions: route intraperitoneal; how it was run: as §1
[13] = Antitumor activity against mouse advanced Lewis lung carcinoma allografted in BDF1 mouse assessed as increase in host life span at 26 mg/kg, ip administered as single dose on 7th day post-tumor implantation; assay type: functional; conditions: route intraperitoneal
How it was run: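 BDF1 mice (C57Blk/6 × DBA/2) implanted sc by trocar with about 40 mg Lewis lung tumor fragments from bacteriologically sterile donors. Advanced-disease groups held tumors of about 400 mg by day 6-7, sized by caliper (w = ab²/2). Single ip injection on day 7, in water or saline vehicle, at or below the LD10 in normal mice. Tumors measured at least twice weekly.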

[14] = Antitumor activity against mouse early Lewis lung carcinoma allografted in BDF1 mouse assessed as time delay in tumor growth at 26 mg/kg, ip administered as single dose on 1 or 2 days post-tumor implantation; assay type: functional; conditions: route intraperitoneal; how it was run: as §2
[15] = Antitumor activity against mouse early Lewis lung carcinoma allografted in BDF1 mouse assessed as time delay in tumor growth at 34 mg/kg, ip administered as single dose on 1 or 2 days post-tumor implantation; assay type: functional; conditions: route intraperitoneal; how it was run: as §2
Mus musculus [16] = experiment: Antitumor activity against mouse advanced Lewis lung carcinoma allografted in ip dosed BDF1 mouse assessed as disease cure administered as single dose on day 6 or 7 post-tumor implantation; assay type: functional, organism-based; how it was run: as §3

Row | Structure (SMILES) | ILS at 30 mg/kg [1] | ILS at 45 mg/kg [2] | Time [3] | Time [4] | Activity [5] | Activity (L1210) | inhibition (Mus musculus [6]) | ILS [7] | ILS at 20 mg/kg [8] | Time [9] | Ratio [10] | ILS at 26 mg/kg [11] | ILS at 34 mg/kg [12] | ILS at 26 mg/kg [13] | Time [14] | Time [15] | Activity (Mus musculus [16])
1 | O=NN(CCCl)C(=O)N[C@H]1CC[C@@H](O)CC1 | 92% | 110% | 5.1 days | 18 days | 10% | inactive | inactive | <25% |  |  |  |  |  |  |  |  | 
2 | C[C@H]1SC[C@@H](NC(=O)N(CCCl)N=O)CS1 | 42% |  | 18 days |  | 10% |  | inactive | <25% | 0% | 8.1 days | 0.4 |  |  |  |  |  | 
3 | O=NN(CCCl)C(=O)N[C@H]1CC[C@H](CC(=O)O)CC1 |  |  |  |  | >50% |  | inactive | >25% |  |  | 0.3 | 34% | 23% | 24% | 10 days | 11 days | inactive
